NPY-Y2 PAM-ag: NPY-Y2 potentiators or agonists, primary screen, cell-based. activation, % at 3.6 µM. AID 1359, 2008. Neuropeptide Y receptor type 2 (Homo sapiens), P49146. 0.45% of 220,000 active. cells expressing NPY-Y2, potentiator/agonist read-out; in the data active means activation above about 27%;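 further: cells stimulated with NPY near EC25 plus isoproterenol at EC100; 0% = vehicle plus submaximal agonist and 100% = vehicle plus saturating agonist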
Target sequence (P49146 whole entry, looked up): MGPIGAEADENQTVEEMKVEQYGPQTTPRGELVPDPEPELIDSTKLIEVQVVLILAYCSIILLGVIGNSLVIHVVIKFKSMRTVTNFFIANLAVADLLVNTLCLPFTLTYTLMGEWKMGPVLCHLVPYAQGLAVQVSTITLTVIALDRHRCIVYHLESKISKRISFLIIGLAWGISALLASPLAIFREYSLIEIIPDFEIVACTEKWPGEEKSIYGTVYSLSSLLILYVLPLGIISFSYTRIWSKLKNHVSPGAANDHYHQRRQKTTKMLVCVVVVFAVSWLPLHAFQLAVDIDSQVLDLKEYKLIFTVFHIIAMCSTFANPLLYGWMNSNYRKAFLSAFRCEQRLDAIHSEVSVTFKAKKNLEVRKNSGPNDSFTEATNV
NPY1 pot ag: NPY-Y1 receptor potentiators or agonists, primary screen, cell-based; activation, % at 3.6 µM; AID 1304, 2008; 0.37% of 220,000 active; NPY-Y1 expressing cells, potentiator/agonist activation; Neuropeptide Y receptor type 1 (Homo sapiens), P25929; in the data active means activation above about 33%, passing the limit was not always enough;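 further: cells stimulated with NPY at EC10 then isoproterenol at EC100; 0% = low agonist plus stimulus and 100% = saturating agonist plus stimulus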
NPY-Y2 antag: NPY-Y2 receptor antagonists, primary screen, cell-based; Neuropeptide Y receptor type 2 (Homo sapiens), P49146; NPY-Y2 expressing cells, antagonist mode; inhibition, % at 2.7 µM; 0.99% of 140,000 active; in the data active means inhibition above about 17%;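 further: 0% = vehicle with agonist challenge and 100% = reference antagonist with challenge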
NPY-Y1 antag: NPY-Y1 receptor antagonists, primary screen, cell-based; HEK293-CNG Y1 cells, membrane potential fluorescence; NPY at EC95, then isoproterenol; inhibition, % at 3.6 µM; 1% of 200,000 active; AID 1040, 2008;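 active means inhibition above the campaign mean inhibition of all tested compounds plus 3 SD, cut at about 20% in these data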;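 further: 0% = DMSO wells given NPY plus isoproterenol and 100% = isoproterenol alone without NPY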
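Material: HEK293 Y1/CNG channel cell line; also added: NPY (25 nM), isoproterenol (1 µM), Ro 20-1724 (25 µM); doses: one concentration, 3.6 µM, in 0.4% DMSO; schedule: compound incubation 1 h at room temperature, readout 45 min post-stimulation; technique: membrane potential fluorescence; measure: fluorescence ratio normalized to % inhibition between controls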
* hit, by the source's call; . = no result shown. Rows were chosen to be rich in hits. Some 1.8% of all compounds tested hit in one or more screens of this group.

SMILES | NPY-Y2 PAM-ag | NPY1 pot ag | NPY-Y2 antag | NPY-Y1 antag
CC[n+]1c(/C=C2\C=C(C)CC(C)(C)C2)sc2ccccc21 | -9 | -13 | 20* | 22*
COc1cccc(CC(=S)N2CCOCC2)c1 | -1 | 7 | 3 | 1
Cc1ccc(OCCNC(=O)/C=C/c2ccccc2)cc1C | -14 | -44 | 13 | 10
COc1ccc2sc(N(CCN(C)C)C(=O)/C=C/c3cccs3)nc2c1 | 41* | 42* | . | 8
COc1ccc(N(C)S(=O)(=O)c2cccc(C(=O)NC3CCCC3)c2)cc1 | -27 | -4 | . | 20
COc1ccccc1NC(=S)Nc1cccc2cnccc12 | 89* | 66* | -3 | -14
CCN(Cc1ccccc1)C(c1ccc(C)cc1)c1nnnn1C(C)(C)CC (centres undefined) | -27 | -28 | 12 | 19
CS(=O)(=O)N1CCC(C(=O)NCc2ccc(Cl)cc2Cl)CC1 | -4 | 0 | . | 0
O=C1Nc2ccccc2/C1=N\N=C\C1=C(N2CCOCC2)C(=C\c2ccccc2)/CC1 | 42* | 46* | -11 | -20
Cc1ccc(C(=O)NCCc2cccc(Cl)c2)cc1[N+](=O)[O-] | 3 | -11 | 3 | 4
Cc1ccc(-c2cc(C(F)F)n3ncc(C(=O)N4CCN5CCCC5C4)c3n2)cc1 (centres undefined) | -39 | -76 | 19* | 21*
Cc1cccc(-c2nc3ccccc3c(=O)n2NC(=O)/C=C/c2ccc([N+](=O)[O-])cc2)c1 | -20 | -90 | 105* | 80*
CCOC(=O)CSc1nc2ccccc2c(=O)n1CC(C)C | -28 | -24 | . | 20*
COCc1c(Br)c(C)nc(OCC(=O)N/N=C/c2cc(C)n(-c3ccc([N+](=O)[O-])cc3)c2C)c1C#N | -2 | 1 | 1 | -2
CCOc1ccccc1CN1CCN(Cc2ccc(C)o2)CC1CCO (centres undefined) | -17 | -21 | . | 1
OCCNCc1cc(Br)ccc1OCc1ccc(Cl)cc1Cl | -47 | -94 | 28* | 43*
COc1cc2c(cc1OC)-c1cc(N3CCc4ccccc43)nc(=O)n1CC2 | -27 | -17 | . | .
CCC(=O)N(Cc1c(C)nn(-c2ccccc2)c1Cl)c1ccc(Cl)cc1 | -11 | -14 | 19* | 29*
COc1cc(C(=O)Nc2ccc3c(c2)C(=O)c2ccccc2C3=O)cc(OC)c1OC | -2 | -23 | 4 | 3
O=C(c1cnccn1)N1CCN(C/C=C/c2ccccc2)CC1 | -1 | -7 | 1 | -3
Cc1ccc(-c2cc(C(F)F)n3ncc(C(=O)NN4CCCCC4)c3n2)cc1 | -12 | 2 | . | 4
CCOc1ccccc1CN1CCN(Cc2[nH]c3ccccc3c2C)CC1CCO (centres undefined) | -13 | -26 | . | 21*
CCN1CCN(c2oc(COc3ccc(Cl)cc3)nc2C#N)CC1 | -46 | -18 | . | .
COc1ccc(NC(=O)C(NC(=O)c2ccc(=O)[nH]c2)c2ccc(OC)cc2)cc1 (centres undefined) | 10 | -16 | 1 | -1
Cc1ccc2nc(SC(C)C(=O)N3CCCC3)[nH]c2c1 (centres undefined) | 2 | -10 | 1 | 4
SMILES | NPY-Y2 PAM-ag | NPY1 pot ag | NPY-Y2 antag | NPY-Y1 antag
CCOC(=O)c1cnc2ccc(OCC)cc2c1NCc1ccccc1OC | -24 | -60 | 49* | 27*
CC(=O)N(Cc1ccc2c(c1)OCO2)C1CC(=O)N(CCc2ccccc2)C1=O (centres undefined) | -4 | 17 | 1 | 3
Cc1cccc(Nc2nc(-c3ccc4c(c3)OCCO4)cs2)c1 | 0 | 4 | -1 | -2
COCCNC(=O)c1c[nH]c2ccc(S(=O)(=O)N3CCc4ccccc43)cc2c1=O | 15 | 21 | . | -9
N#Cc1c(-c2ccccc2)c(-c2ccccc2)nn(CC(=O)NNC(=O)Nc2ccc(Cl)cc2)c1=O | 39* | 51* | . | .
O=C(CSc1nnc2n(C3CCCC3)c(=O)c3ccccc3n12)N1CCCCCC1 | 86* | 92* | 3 | -10
CC(=O)c1sc(NC(=O)C2(F)C(F)(F)C(F)(F)C(F)(F)C(F)(F)C2(F)F)nc1C | 54* | 56* | 3 | -4
CC1CC(=O)NN=C1c1ccc(N(C)C)c([N+](=O)[O-])c1 (centres undefined) | -43 | -88 | 94* | 78*
Cc1ccccc1OCC(O)CN (centres undefined) | 44* | 80* | 3 | -16
COc1cccc(CN(C)C(=O)c2cc(COc3ccc4ncccc4c3)on2)c1 | 19 | -59 | . | 21*
CC(=O)Nc1ccc(C(=O)Cn2c3[n+](c4c(F)c(F)ccc42)CCCCC3)cc1 | 4 | 15 | . | 1
Cc1cccc(OCC(=O)O/N=C(\N)Cc2ccc(Cl)cc2)c1 | -33 | -29 | 23* | 16
Nc1oc2ccccc2c(=O)c1C=O | -6 | 13 | 2 | -1
Clc1ccc2nc(CN3CCCc4ccccc43)cn2c1 | 3 | -5 | 2 | 4
COC(=O)CSc1nnc(-c2ccc(S(=O)(=O)NCc3cccs3)cc2)o1 | 84* | 101* | 2 | -14
O=S(=O)(c1cccc2cccnc12)N(CCO)CCO | 6 | 36* | 0 | 1
CCN(CC)c1nc2cc(C)ccc2cc1/C=C(\C#N)C(N)=O | 8 | -5 | . | -2
CCCCn1c(NCc2ccc3c(c2)OCO3)nc2ccccc21 | -1 | -19 | 15 | 20*
Cc1sc2nc(SCC(=O)C(C)(C)C)n(Cc3ccco3)c(=O)c2c1C | -8 | -20 | 18* | 29*
N#CCSc1nc2c(sc(=S)n2Cc2ccco2)c(=O)n1-c1ccc(F)cc1 | -22 | -44 | 20* | 24*
Cn1c(SCC(=O)NNC(=O)Cc2ccccc2)nnc1-c1ccccc1 | -7 | 5 | 1 | 9
CC1Cc2ccccc2N1Cc1nc2cc(Cl)ccc2c(=O)[nH]1 (centres undefined) | 61* | 65* | 1 | -1
Cc1ccc(NS(=O)(=O)c2ccc(OCC(=O)Nc3cccc([N+](=O)[O-])c3)c(C)c2)cc1 | 28 | 44* | -5 | -16
CCSC(=S)Nc1c(C)n(C)n(-c2ccccc2)c1=O | 7 | 14 | . | 4
CNNC(=S)Nc1cccc(C(F)(F)F)c1 | 12 | -10 | . | .
SMILES | NPY-Y2 PAM-ag | NPY1 pot ag | NPY-Y2 antag | NPY-Y1 antag
CC(C)c1ccc(OCC(=O)NC2=NCCS2)cc1 | 0 | -4 | . | -3
CCCN(CCC)CCOc1cc(C)ccc1C(C)C | -6 | -16 | 27* | 28*
CC(=O)c1sc(-c2ccc(F)cc2)cc1NS(=O)(=O)c1ccccc1 | 1 | -9 | . | .
N#Cc1ccccc1S(=O)(=O)N1CCN(c2cnccn2)CC1 | 4 | 9 | . | 0
OC(COc1cccc2ccccc12)CN1CCCC1 (centres undefined) | 94* | 99* | 3 | -15
O=C(Nc1ccccc1)C1=C(c2ccccc2)S(=O)(=O)CCS1(=O)=O | 45* | 64* | . | -8
CCCCn1cnc2c(c(-c3ccccc3)c(-c3ccccc3)n2Cc2ccco2)c1=N | 52* | 52* | . | .

Compound activity (PubChem)
